{"source": "ChEMBL document CHEMBL5678806", "about": "“NMS-P937, an orally available, specific small-molecule polo-like kinase 1 inhibitor with antitumor activity in solid and hematologic malignancies” (Mol Cancer Ther, 2012)", "key": {"[1]": {"experiment": "Inhibition of AUR2 (unknown origin) in presence of [gamma-33P]ATP", "design": "species or system Homo sapiens"}, "LP-1": {"system": "LP-1", "experiment": "Antiproliferative activity against human LP-1 cells assessed as inhibition of cell growth incubated for 72 hrs by cell-titer glo assay", "assay_type": "functional, cell-based", "conditions": "LP-1, 72 h", "how_it_was_run": "(§1)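 Cells seeded at 10,000–30,000/cm² (adherent) or 100,000/mL (nonadherent) in medium with 10% fetal calf serum; after 24 h, treated in duplicate with serial dilutions for 72 h. Viable cell number read by CellTiter-Glo luminescence; IC50 from sigmoidal fit; at least two independent experiments.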"}, "HT-1080": {"system": "HT-1080", "experiment": "Antiproliferative activity against human HT-1080 cells assessed as inhibition of cell growth incubated for 72 hrs by cell-titer glo assay", "assay_type": "functional, cell-based", "conditions": "HT-1080, 72 h", "how_it_was_run": "as §1"}, "MFM-223": {"system": "MFM-223", "experiment": "Antiproliferative activity against human MFM-223 cells assessed as inhibition of cell growth incubated for 72 hrs by cell-titer glo assay", "assay_type": "functional, cell-based", "conditions": "MFM-223, 72 h", "how_it_was_run": "(§2)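 Cells from ATCC or ECACC, kept in supplier-recommended medium with 1% penicillin-streptomycin at 37°C, 5% CO₂. Seeded at 10,000–30,000/cm² (adherent) or 100,000/mL (nonadherent) in medium with 10% fetal calf serum. Dosed after 24 h in duplicate with serial dilutions. Viable cells read by CellTiter-Glo 72 h later. IC50 from sigmoidal fit. At least two independent experiments.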"}, "[2]": {"biological_target": "Casein kinase I homolog 1 (Saccharomyces cerevisiae S288c) (UniProt P23291)", "sequence (P23291 whole entry)": "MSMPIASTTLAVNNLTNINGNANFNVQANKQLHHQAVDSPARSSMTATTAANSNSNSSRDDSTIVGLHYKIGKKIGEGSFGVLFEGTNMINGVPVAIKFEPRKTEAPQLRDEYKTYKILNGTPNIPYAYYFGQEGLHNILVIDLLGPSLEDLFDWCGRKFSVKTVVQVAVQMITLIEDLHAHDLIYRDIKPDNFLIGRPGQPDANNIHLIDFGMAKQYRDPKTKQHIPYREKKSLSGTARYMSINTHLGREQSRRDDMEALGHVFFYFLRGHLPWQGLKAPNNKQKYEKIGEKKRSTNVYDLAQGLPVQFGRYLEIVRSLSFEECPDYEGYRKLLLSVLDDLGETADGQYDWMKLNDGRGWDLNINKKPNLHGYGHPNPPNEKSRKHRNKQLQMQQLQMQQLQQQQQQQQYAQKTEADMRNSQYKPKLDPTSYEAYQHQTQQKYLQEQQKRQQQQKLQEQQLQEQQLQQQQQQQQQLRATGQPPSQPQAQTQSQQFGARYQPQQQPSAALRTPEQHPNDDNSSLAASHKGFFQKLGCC", "experiment": "Inhibition of yeast CK1 assessed as residual activity at 1 uM relative to control"}, "T84": {"system": "T84", "experiment": "Antiproliferative activity against human T84 cells assessed as inhibition of cell growth incubated for 72 hrs by cell-titer glo assay", "assay_type": "functional, cell-based", "conditions": "T84, 72 h"}, "[3]": {"experiment": "Inhibition of CDK2/CycA (unknown origin) in presence of [gamma-33P]ATP", "design": "species or system Homo sapiens"}, "[4]": {"biological_target": "SRSF protein kinase 3 (Homo sapiens) (UniProt Q9UPE1)", "sequence (Q9UPE1 whole entry)": "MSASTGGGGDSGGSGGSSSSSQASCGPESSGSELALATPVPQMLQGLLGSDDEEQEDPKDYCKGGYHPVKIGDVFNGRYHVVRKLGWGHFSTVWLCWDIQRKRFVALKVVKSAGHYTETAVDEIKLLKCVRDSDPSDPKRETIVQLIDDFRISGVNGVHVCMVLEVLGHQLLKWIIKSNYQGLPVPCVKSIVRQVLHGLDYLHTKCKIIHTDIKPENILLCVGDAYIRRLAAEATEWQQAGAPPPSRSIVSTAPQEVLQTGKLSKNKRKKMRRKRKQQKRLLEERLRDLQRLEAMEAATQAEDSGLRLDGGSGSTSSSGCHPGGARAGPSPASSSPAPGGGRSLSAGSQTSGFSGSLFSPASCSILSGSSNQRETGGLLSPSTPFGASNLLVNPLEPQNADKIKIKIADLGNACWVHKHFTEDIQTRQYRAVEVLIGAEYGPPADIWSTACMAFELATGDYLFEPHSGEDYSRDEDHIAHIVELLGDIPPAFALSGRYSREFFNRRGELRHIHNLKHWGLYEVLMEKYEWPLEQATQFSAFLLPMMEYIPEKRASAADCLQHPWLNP", "experiment": "Inhibition of N-terminal 6His-tagged recombinant human full-length MSSK1 expressed in baculovirus infected Sf21 cells assessed as residual activity at 0.1 uM relative to control"}, "HOP-62": {"system": "HOP-62", "experiment": "Antiproliferative activity against human HOP-62 cells assessed as inhibition of cell growth incubated for 72 hrs by cell-titer glo assay", "assay_type": "functional, cell-based", "conditions": "HOP-62, 72 h", "how_it_was_run": "as §1"}, "BT-549": {"system": "BT-549", "experiment": "Antiproliferative activity against human BT-549 cells assessed as inhibition of cell growth incubated for 72 hrs by cell-titer glo assay", "assay_type": "functional, cell-based", "conditions": "BT-549, 72 h", "how_it_was_run": "(§3)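 Cells seeded 10,000–30,000/cm² (adherent) or 100,000/mL (suspension) in medium with 10% fetal calf serum; after 24 h treated in duplicate with serial dilutions for 72 h. Viable cells read by CellTiter-Glo luminescence; IC50 from sigmoidal fit; at least two independent experiments.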"}, "[5]": {"biological_target": "Dual specificity mitogen-activated protein kinase kinase 7 (Homo sapiens) (UniProt O14733)", "experiment": "Inhibition of N-terminal GST-tagged recombinant human MKK7beta (2 to end residues) expressed in E. coli assessed as residual activity at 1 uM relative to control"}, "CAPAN-1": {"system": "CAPAN-1", "experiment": "Antiproliferative activity against human CAPAN-1 cells assessed as inhibition of cell growth incubated for 72 hrs by cell-titer glo assay", "assay_type": "functional, cell-based", "conditions": "CAPAN-1, 72 h", "how_it_was_run": "as §3"}, "[6]": {"biological_target": "Calcium/calmodulin-dependent protein kinase type II subunit delta (Homo sapiens) (UniProt Q13557)", "experiment": "Inhibition of recombinant full length human CaMKIIdelta assessed as residual activity at 0.1 uM relative to control"}, "[7]": {"biological_target": "Serine/threonine-protein kinase 17A (Homo sapiens) (UniProt Q9UEE5)", "sequence (Q9UEE5 whole entry)": "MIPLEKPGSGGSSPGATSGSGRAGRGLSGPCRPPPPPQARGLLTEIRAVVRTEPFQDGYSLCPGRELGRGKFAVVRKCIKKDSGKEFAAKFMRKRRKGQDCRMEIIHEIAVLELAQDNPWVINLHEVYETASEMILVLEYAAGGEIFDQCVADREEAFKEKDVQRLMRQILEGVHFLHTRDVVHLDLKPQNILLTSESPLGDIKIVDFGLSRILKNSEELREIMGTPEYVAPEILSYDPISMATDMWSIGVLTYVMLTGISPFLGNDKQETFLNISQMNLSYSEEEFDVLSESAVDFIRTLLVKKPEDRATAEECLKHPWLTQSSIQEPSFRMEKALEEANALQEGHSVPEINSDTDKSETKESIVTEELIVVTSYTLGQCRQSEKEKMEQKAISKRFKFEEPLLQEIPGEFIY", "experiment": "Inhibition of N-terminal 6His-tagged recombinant full-length human DRAK1 expressed in baculovirus infected Sf21 cells assessed as residual activity at 0.1 uM relative to control"}, "[8]": {"biological_target": "Ribosomal protein S6 kinase beta-1 (Homo sapiens) (UniProt P23443)", "sequence (P23443 whole entry, looked up, the tested form may be a part)": "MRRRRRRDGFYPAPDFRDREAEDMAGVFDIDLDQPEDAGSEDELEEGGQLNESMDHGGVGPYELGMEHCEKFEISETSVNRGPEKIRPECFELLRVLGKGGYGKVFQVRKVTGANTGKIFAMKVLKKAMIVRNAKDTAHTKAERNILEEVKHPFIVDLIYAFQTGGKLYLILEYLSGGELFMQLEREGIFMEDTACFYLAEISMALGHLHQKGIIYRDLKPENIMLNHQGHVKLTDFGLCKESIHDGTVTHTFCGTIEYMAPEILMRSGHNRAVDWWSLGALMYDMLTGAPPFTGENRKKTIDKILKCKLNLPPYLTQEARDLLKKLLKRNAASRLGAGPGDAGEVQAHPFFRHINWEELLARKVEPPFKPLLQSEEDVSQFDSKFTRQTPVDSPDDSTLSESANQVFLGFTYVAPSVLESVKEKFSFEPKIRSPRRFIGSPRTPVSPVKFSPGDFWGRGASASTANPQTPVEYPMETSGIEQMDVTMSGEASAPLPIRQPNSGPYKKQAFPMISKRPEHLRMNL", "experiment": "Inhibition of N-terminal His6-tagged recombinant p70S6K (1 to 421 residues) (unknown origin) expressed in baculovirus infected Sf21 cells assessed as residual activity at 1 uM relative to control"}, "Granta-519": {"system": "Granta-519", "experiment": "Antiproliferative activity against human Granta-519 cells assessed as inhibition of cell growth incubated for 72 hrs by cell-titer glo assay", "assay_type": "functional, cell-based", "conditions": "Granta-519, 72 h", "how_it_was_run": "as §1"}, "UO-31": {"system": "UO-31", "experiment": "Antiproliferative activity against human UO-31 cells assessed as inhibition of cell growth incubated for 72 hrs by cell-titer glo assay", "assay_type": "functional, cell-based", "conditions": "UO-31, 72 h"}, "[9]": {"experiment": "Antiproliferative activity against human NCI-H2110 cells assessed as inhibition of cell growth incubated for 72 hrs by cell-titer glo assay", "assay_type": "functional, cell-based", "conditions": "NCI-H2110, 72 h", "how_it_was_run": "as §2"}, "[10]": {"biological_target": "CDK6/cyclin D3 (Homo sapiens) (UniProt P30281+Q00534)", "experiment": "Inhibition of N-terminal His6-tagged full-length human CDK6/N-terminal GST-tagged full-length human cyclinD3 expressed in Sf21 cells assessed as residual activity at 0.1 uM relative to control"}, "NCI-H460": {"system": "NCI-H460", "experiment": "Antiproliferative activity against human NCI-H460 cells assessed as inhibition of cell growth incubated for 72 hrs by cell-titer glo assay", "assay_type": "functional, cell-based", "conditions": "NCI-H460, 72 h", "how_it_was_run": "as §2"}, "Ephrin type-A receptor 2": {"biological_target": "Ephrin type-A receptor 2 (Homo sapiens, UniProt P29317)", "sequence (P29317 whole entry)": "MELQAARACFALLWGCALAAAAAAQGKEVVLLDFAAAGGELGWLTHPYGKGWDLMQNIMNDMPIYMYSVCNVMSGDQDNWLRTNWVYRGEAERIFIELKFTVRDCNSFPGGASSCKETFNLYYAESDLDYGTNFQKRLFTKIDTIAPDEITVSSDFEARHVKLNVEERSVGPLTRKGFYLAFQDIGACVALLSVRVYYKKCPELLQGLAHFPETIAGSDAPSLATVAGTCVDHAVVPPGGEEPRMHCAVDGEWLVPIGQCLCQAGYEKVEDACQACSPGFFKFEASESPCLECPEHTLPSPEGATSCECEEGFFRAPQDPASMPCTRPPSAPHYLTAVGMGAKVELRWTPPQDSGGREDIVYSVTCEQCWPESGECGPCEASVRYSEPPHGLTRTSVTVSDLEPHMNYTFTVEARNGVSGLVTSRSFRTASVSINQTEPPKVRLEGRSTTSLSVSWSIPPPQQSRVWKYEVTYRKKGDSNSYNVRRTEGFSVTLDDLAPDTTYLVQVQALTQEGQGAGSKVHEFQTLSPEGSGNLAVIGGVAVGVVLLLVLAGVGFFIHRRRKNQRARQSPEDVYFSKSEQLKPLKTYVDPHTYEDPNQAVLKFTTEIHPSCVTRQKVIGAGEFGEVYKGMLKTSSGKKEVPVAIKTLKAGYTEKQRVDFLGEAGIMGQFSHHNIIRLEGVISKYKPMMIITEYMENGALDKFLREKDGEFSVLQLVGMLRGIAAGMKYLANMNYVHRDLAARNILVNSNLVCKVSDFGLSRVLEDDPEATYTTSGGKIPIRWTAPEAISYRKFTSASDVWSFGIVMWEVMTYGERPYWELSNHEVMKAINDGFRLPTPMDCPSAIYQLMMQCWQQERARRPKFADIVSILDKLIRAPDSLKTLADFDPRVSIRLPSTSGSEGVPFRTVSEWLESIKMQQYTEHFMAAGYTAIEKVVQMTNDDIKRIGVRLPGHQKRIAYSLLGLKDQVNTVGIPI", "experiment": "Inhibition of EphA2 (unknown origin) in presence of [gamma-33P]ATP"}, "[11]": {"biological_target": "Serine/threonine-protein kinase Chk1 (Homo sapiens) (UniProt O14757)", "sequence (O14757 whole entry)": "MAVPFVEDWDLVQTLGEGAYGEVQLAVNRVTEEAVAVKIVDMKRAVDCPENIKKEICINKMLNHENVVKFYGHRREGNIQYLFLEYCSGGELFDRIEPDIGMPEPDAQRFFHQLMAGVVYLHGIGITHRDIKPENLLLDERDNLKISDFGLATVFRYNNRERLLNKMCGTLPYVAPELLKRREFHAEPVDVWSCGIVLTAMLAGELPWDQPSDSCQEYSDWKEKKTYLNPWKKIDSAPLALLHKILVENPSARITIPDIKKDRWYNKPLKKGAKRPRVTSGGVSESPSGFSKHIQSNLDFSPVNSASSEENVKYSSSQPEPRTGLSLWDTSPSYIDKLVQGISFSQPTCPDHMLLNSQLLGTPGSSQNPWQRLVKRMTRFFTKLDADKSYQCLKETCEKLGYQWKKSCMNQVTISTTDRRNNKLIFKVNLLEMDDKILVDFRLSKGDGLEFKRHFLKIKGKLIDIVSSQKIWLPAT", "experiment": "Inhibition of N-terminal GST-tagged full length human CHK1 expressed in Sf21 cells assessed as residual activity at 0.1 uM relative to control"}, "U2OS": {"system": "U2OS", "experiment": "Induction of apoptosis in human U2OS cells assessed as colocalization of cells by measuring Histone H3 phosphorylation on Ser10 incubated for 24 hrs by DRAQ 5 staining based high content imaging assay relative to control", "assay_type": "functional"}, "A2780": {"system": "A2780", "experiment": "Induction of cell cycle arrest in human A2780 cells assessed as accumulation of cells in G2/M phase by measuring NPM phosphorylation on Thr199 incubated for 24 hrs by Western blotting analysis", "assay_type": "functional, cell-based", "conditions": "dose 0.02-0.2 µmol/L", "how_it_was_run": "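A2780 ovarian carcinoma cells treated 24 h with a range of concentrations, with DMSO and nocodazole controls. 20 µg protein extract separated by SDS-PAGE and immunoblotted with chemiluminescent detection. Probed for total and phospho-Thr210 PLK1, phospho-Ser10 histone H3, phospho-Thr199 NPM and phospho-Tyr15 CDK1. Total NPM, tubulin and total CDK1 served as loading controls.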"}, "NCI-H2170": {"system": "NCI-H2170", "experiment": "Antiproliferative activity against human NCI-H2170 cells assessed as inhibition of cell growth incubated for 72 hrs by cell-titer glo assay", "assay_type": "functional, cell-based", "conditions": "NCI-H2170, 72 h", "how_it_was_run": "as §2"}, "[12]": {"biological_target": "Rho-associated protein kinase 2 (Homo sapiens) (UniProt O75116)", "sequence (O75116 whole entry, looked up, the tested form may be a part)": "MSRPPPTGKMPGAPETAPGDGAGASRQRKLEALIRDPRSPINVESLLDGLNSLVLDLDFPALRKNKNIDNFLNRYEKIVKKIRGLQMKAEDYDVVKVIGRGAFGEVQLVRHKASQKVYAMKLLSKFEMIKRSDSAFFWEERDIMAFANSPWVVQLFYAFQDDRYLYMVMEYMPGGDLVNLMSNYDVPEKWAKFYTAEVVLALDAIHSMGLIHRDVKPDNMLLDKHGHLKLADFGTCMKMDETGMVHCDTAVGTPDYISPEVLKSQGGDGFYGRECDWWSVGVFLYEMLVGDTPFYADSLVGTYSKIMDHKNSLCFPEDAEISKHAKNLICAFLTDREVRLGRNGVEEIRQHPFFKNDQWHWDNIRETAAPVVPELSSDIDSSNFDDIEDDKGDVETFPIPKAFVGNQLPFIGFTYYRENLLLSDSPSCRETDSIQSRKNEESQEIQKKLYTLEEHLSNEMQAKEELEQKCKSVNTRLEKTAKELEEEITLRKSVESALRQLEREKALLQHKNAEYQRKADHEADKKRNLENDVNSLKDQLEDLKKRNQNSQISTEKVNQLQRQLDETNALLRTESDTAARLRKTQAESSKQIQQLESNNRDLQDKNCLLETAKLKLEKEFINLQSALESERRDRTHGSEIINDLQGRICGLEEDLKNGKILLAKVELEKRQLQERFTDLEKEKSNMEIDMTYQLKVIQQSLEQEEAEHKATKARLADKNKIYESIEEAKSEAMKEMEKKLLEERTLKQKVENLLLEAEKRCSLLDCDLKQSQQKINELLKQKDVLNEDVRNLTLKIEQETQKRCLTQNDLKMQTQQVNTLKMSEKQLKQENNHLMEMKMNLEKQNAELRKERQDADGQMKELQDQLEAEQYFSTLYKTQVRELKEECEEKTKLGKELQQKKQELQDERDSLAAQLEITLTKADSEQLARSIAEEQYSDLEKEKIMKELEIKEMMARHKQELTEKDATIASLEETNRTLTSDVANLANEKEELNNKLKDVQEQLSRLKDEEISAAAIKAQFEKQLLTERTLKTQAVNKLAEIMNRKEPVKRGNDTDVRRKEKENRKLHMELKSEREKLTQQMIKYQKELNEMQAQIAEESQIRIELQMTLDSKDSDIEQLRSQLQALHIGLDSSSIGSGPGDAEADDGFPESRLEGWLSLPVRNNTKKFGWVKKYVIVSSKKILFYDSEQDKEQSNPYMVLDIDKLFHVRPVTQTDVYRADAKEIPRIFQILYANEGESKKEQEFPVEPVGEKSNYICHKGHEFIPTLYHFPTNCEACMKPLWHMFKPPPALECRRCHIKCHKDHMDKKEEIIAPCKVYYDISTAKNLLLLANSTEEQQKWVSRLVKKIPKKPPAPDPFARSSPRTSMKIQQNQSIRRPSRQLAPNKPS", "experiment": "Inhibition of N-terminal His6-tagged recombinant human ROCK-II (11 to 552 residues) expressed in baculovirus infected Sf21 cells assessed as residual activity at 0.1 uM relative to control"}, "NCI-H520": {"system": "NCI-H520", "experiment": "Antiproliferative activity against human NCI-H520 cells assessed as inhibition of cell growth incubated for 72 hrs by cell-titer glo assay", "assay_type": "functional, cell-based", "conditions": "NCI-H520, 72 h", "how_it_was_run": "as §2"}, "MDA-MB-436": {"system": "MDA-MB-436", "experiment": "Antiproliferative activity against human MDA-MB-436 cells assessed as inhibition of cell growth incubated for 72 hrs by cell-titer glo assay", "assay_type": "functional, cell-based", "conditions": "MDA-MB-436, 72 h", "how_it_was_run": "as §1"}}, "data": [{"smiles": "CN1CCN(c2ccc(OC(F)(F)F)c(Nc3ncc4c(n3)-c3c(c(C(N)=O)nn3CCO)CC4)c2)CC1", "note": "[ONVANSERTIB]", "values": [{"measurement": "IC50", "setting": "[1]", "value": "> 10000", "unit": "nM"}, {"measurement": "IC50", "setting": "LP-1", "value": 59, "unit": "nM"}, {"measurement": "IC50", "setting": "HT-1080", "value": 59, "unit": "nM"}, {"measurement": "IC50", "setting": "MFM-223", "value": 10, "unit": "nM"}, {"measurement": "Activity", "setting": "[2]", "value": 24, "unit": "%"}, {"measurement": "IC50", "setting": "T84", "value": 174, "unit": "nM"}, {"measurement": "IC50", "setting": "[3]", "value": "> 10000", "unit": "nM"}, {"measurement": "Activity", "setting": "[4]", "value": 87, "unit": "%"}, {"measurement": "IC50", "setting": "HOP-62", "value": 209, "unit": "nM"}, {"measurement": "IC50", "setting": "BT-549", "value": 49, "unit": "nM"}, {"measurement": "Activity", "setting": "[5]", "value": 80, "unit": "%"}, {"measurement": "IC50", "setting": "CAPAN-1", "value": 237, "unit": "nM"}, {"measurement": "Activity", "setting": "[6]", "value": 88, "unit": "%"}, {"measurement": "Activity", "setting": "[7]", "value": 58, "unit": "%"}, {"measurement": "Activity", "setting": "[8]", "value": 76, "unit": "%"}, {"measurement": "IC50", "setting": "Granta-519", "value": 29, "unit": "nM"}, {"measurement": "IC50", "setting": "UO-31", "value": 1130, "unit": "nM"}, {"measurement": "IC50", "setting": "[9]", "value": 68, "unit": "nM"}, {"measurement": "Activity", "setting": "[10]", "value": 114, "unit": "%"}, {"measurement": "IC50", "setting": "NCI-H460", "value": 109, "unit": "nM"}, {"measurement": "IC50", "setting": "Ephrin type-A receptor 2", "value": "> 10000", "unit": "nM"}, {"measurement": "Activity", "setting": "[11]", "value": 113, "unit": "%"}, {"measurement": "Activity", "setting": "U2OS", "value": 13, "unit": "%"}, {"measurement": "Activity", "setting": "A2780", "value": "Dose-Dependent Effect"}, {"measurement": "IC50", "setting": "NCI-H2170", "value": 15, "unit": "nM"}, {"measurement": "Activity", "setting": "[12]", "value": 132, "unit": "%"}, {"measurement": "IC50", "setting": "NCI-H520", "value": 73, "unit": "nM"}, {"measurement": "IC50", "setting": "MDA-MB-436", "value": 93, "unit": "nM"}]}]}
